Where “and” joins values, the source holds several entries; their conditions need not be identical. Equal entries are not always repeated.
Experiments:
Fibroblast = experiment: Multiplex assay against human fibroblast; type: toxicity, cell-based
How it was run: (§1)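 Cells were classed with CellPathfinder machine-learning gating, first as Hoechst high-intensity objects or normal cells, then (normal cells) as healthy, pyknosed or fragmented nuclei, and finally (pyknosed cells) as mitotic or apoptotic. Staining of live cells at seeding used Hoechst33342, BioTracker Green Microtubule Cytoskeleton Dye, MitoTracker Red and Annexin V Alexa Fluor 680, with imaging on a CQ1 microscope at 37°C and 5% CO2 after compound addition. Tubulin, mitochondrial-mass and membrane-permeability phenotypes are per cents of healthy-nucleus cells.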

HEK-293T = experiment: Multiplex assay against HEK293T; type: toxicity, cell-based; conditions: human; how it was run: as §1
[1] = 12 h, 1 µM, compound concentration 1 uM
[2] = 12 h, 10 µM, compound concentration 10 uM
[3] = 24 h, 1 µM, compound concentration 1 uM
[4] = 24 h, 10 µM, compound concentration 10 uM
[5] = 48 h, 1 µM, compound concentration 1 uM
[6] = 48 h, 10 µM, compound concentration 10 uM

## Nc1nc(-c2ccco2)c2cnn(Cc3ccccc3F)c2n1
Fibroblast; [1]
  Population Apoptotic (%): 50% and 45%
  Population Healthy Nuclei (%): 78% and 50%
  Population Hoechst High Intensity Objects (%): 0% and 6%
  Population Membrane Permeable-Phenotype (%): 1% and 2%
  Population Mitochondria Different-Phenotype (%): 2% and 5%
  Population Mitotic Cells (%): 50% and 54%
  Population Normal (%): 99% and 93%
  Population Pyknosed Nuclei (%): 11% and 17%
  Population Tubulin-Different-Phenotype (%): 26% and 42%
  Total Cell Count: 189 and 144
Fibroblast; [2]
  Population Apoptotic (%): 54% and 47%
  Population Fragmented Nuclei (%): 16% and 39%
  Population Healthy Nuclei (%): 61% and 44%
  Population Hoechst High Intensity Objects (%): 8% and 10%
  Population Membrane Permeable-Phenotype (%): 0% and 5%
  Population Mitochondria Different-Phenotype (%): 7% and 13%
  Population Mitotic Cells (%): 45% and 52%
  Population Normal (%): 91% and 89%
  Population Pyknosed Nuclei (%): 21% and 16%
  Population Tubulin-Different-Phenotype (%): 38% and 51%
  Total Cell Count: 123 and 147
Fibroblast; [3]
  Population Apoptotic (%): 50% and 56%
  Population Healthy Nuclei (%): 82% and 53%
  Population Hoechst High Intensity Objects (%): 0% and 6%
  Population Membrane Permeable-Phenotype (%): 0% and 4%
  Population Mitochondria Different-Phenotype (%): 2% and 5%
  Population Mitotic Cells (%): 50% and 43%
  Population Normal (%): 100% and 93%
  Population Pyknosed Nuclei (%): 7% and 17%
  Population Tubulin-Different-Phenotype (%): 24% and 37%
  Total Cell Count: 180 and 139
Fibroblast; [4]
  Population Apoptotic (%): 70% and 43%
  Population Fragmented Nuclei (%): 19% and 43%
  Population Healthy Nuclei (%): 66% and 44%
  Population Hoechst High Intensity Objects (%): 6% and 8%
  Population Mitochondria Different-Phenotype (%): 8% and 5%
  Population Mitotic Cells (%): 29% and 56%
  Population Normal (%): 93% and 91%
  Population Pyknosed Nuclei (%): 14% and 11%
  Population Tubulin-Different-Phenotype (%): 39% and 46%
  Total Cell Count: 127 and 147
Fibroblast; [5]
  Population Apoptotic (%): 45% and 57%
  Population Fragmented Nuclei (%): 16% and 41%
  Population Healthy Nuclei (%): 77% and 48%
  Population Hoechst High Intensity Objects (%): 3% and 6%
  Population Membrane Permeable-Phenotype (%): 2% and 4%
  Population Mitochondria Different-Phenotype (%): 1% and 9%
  Population Mitotic Cells (%): 54% and 42%
  Population Normal (%): 96% and 93%
  Population Pyknosed Nuclei (%): 6% and 10%
  Population Tubulin-Different-Phenotype (%): 26% and 37%
  Total Cell Count: 182 and 147
Fibroblast; [6]
  Population Apoptotic (%): 80% and 50%
  Population Fragmented Nuclei (%): 25% and 50%
  Population Healthy Nuclei (%): 65% and 38%
  Population Hoechst High Intensity Objects (%): 9% and 5%
  Population Membrane Permeable-Phenotype (%): 0% and 16%
  Population Mitochondria Different-Phenotype (%): 10%
  Population Mitotic Cells (%): 20% and 50%
  Population Normal (%): 90% and 94%
  Population Pyknosed Nuclei (%): 9% and 10%
  Population Tubulin-Different-Phenotype (%): 27% and 51%
  Total Cell Count: 115 and 155
HEK-293T; [1]
  Population Apoptotic (%): 37% and 36%
  Population Fragmented Nuclei (%): 6% and 5%
  Population Healthy Nuclei (%): 76% and 81%
  Population Hoechst High Intensity Objects (%): 9% and 11%
  Population Membrane Permeable-Phenotype (%): 0%
  Population Mitochondria Different-Phenotype (%): 58% and 64%
  Population Mitotic Cells (%): 62% and 63%
  Population Normal (%): 90% and 88%
  Population Pyknosed Nuclei (%): 16% and 13%
  Population Tubulin-Different-Phenotype (%): 41% and 23%
  Total Cell Count: 300 and 404
HEK-293T; [2]
  Population Apoptotic (%): 33% and 40%
  Population Fragmented Nuclei (%): 7% and 6%
  Population Healthy Nuclei (%): 73% and 76%
  Population Hoechst High Intensity Objects (%): 8% and 12%
  Population Membrane Permeable-Phenotype (%): 0%
  Population Mitochondria Different-Phenotype (%): 61% and 68%
  Population Mitotic Cells (%): 66% and 60%
  Population Normal (%): 91% and 87%
  Population Pyknosed Nuclei (%): 19% and 17%
  Population Tubulin-Different-Phenotype (%): 43% and 26%
  Total Cell Count: 306 and 265
HEK-293T; [3]
  Population Apoptotic (%): 30% and 28%
  Population Fragmented Nuclei (%): 7% and 9%
  Population Healthy Nuclei (%): 77% and 81%
  Population Hoechst High Intensity Objects (%): 7% and 5%
  Population Membrane Permeable-Phenotype (%): 0%
  Population Mitochondria Different-Phenotype (%): 36% and 46%
  Population Mitotic Cells (%): 69% and 71%
  Population Normal (%): 92% and 94%
  Population Pyknosed Nuclei (%): 15% and 9%
  Population Tubulin-Different-Phenotype (%): 26% and 17%
  Total Cell Count: 396 and 514

Source: ChEMBL document CHEMBL5724801, “EUbOPEN Chemogenomics Library - Multiplex” (2024)
